Substitutions are numbered along the chain they refer to. Like-named read-outs stand apart in the source and are kept apart here.
How the values were obtained:
CLC-0 E166Y mutant = biological target: T1, CLC-0 E166Y mutant (Torpedo marmorata, UniProt P21564, C212S/E166Y); format: cell-based; conditions: read-out: Apparent affinity (K1/2)
T1 sequence (P21564 1-805 E166Y/C212S): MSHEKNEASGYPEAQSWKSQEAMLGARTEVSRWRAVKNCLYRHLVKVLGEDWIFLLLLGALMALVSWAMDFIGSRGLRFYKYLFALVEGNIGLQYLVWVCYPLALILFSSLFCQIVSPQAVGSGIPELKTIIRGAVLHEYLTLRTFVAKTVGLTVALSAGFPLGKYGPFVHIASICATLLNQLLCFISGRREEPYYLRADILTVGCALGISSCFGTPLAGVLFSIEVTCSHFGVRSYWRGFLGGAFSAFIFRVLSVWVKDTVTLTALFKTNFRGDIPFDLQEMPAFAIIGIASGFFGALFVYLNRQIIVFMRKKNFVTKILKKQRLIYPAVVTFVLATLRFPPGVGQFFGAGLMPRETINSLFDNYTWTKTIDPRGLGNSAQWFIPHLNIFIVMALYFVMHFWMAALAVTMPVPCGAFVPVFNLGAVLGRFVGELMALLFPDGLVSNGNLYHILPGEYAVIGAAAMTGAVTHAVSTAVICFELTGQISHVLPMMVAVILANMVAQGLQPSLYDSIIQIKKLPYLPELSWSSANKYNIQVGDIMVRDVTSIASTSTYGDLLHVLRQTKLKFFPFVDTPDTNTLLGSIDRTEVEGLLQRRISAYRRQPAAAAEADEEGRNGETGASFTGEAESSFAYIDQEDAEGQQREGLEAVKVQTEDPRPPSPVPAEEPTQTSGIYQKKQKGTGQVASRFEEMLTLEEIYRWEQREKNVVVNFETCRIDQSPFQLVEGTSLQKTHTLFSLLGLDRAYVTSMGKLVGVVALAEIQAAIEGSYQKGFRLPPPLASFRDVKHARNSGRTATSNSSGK
Summary of the method: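 CLC-0 mutants in the C212S background were transfected into HEK293 cells with lipofectamine and recorded 1–3 d later as excised inside-out patches. Both sides held 130 mM NaCl, 5 mM MgCl2, 10 mM HEPES and 1 mM EGTA, pH 7.4. CPA was perfused continuously onto the cytoplasmic face. Steady-state current over the last 10 ms was normalized to bracketing blocker-free controls and fitted to a Langmuir function for K1/2. Values are mean ± SEM of ~4–6 patches.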

CLC-0 E166Q mutant = biological target: T2, CLC-0 E166Q mutant (Torpedo marmorata, UniProt P21564, C212S/E166Q); format: cell-based
T2 sequence (P21564 1-805 E166Q/C212S): T1 sequence (P21564 1-805 E166Y/C212S) with Y166Q
Summary of the method: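 HEK293 cells expressed C212S-background CLC-0 mutants and were recorded 1–3 d post-transfection as inside-out patches in symmetrical 130 mM NaCl, 10 mM HEPES, pH 7.4. CPA, fatty acids or alkyl sulfates flowed continuously on the cytoplasmic side. C10–C12 compounds were diluted into bath solution from 10 mM DMSO stocks. Test steps ran from +80 to −160 mV after a +80 mV prepulse. Steady-state current was normalized to the mean of pre- and post-blocker controls, and a Langmuir K1/2 was taken at each voltage from ~4–6 patches.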

[1] = read-out: Apparent affinity (K1/2), −60 mV
[2] = read-out: Apparent affinity (K1/2), −80 mV
[3] = read-out: Apparent affinity (K1/2), −100 mV
[4] = read-out: Apparent affinity (K1/2), −120 mV
[5] = read-out: Apparent affinity (K1/2), −140 mV
[6] = read-out: Apparent affinity (K1/2), −160 mV

Row | SMILES | IC50 (CLC-0 E166Y mutant; −80 mV) [mM] | IC50 (CLC-0 E166Y mutant; −100 mV) [mM] | IC50 (CLC-0 E166Y mutant; −120 mV) [mM] | IC50 (CLC-0 E166Y mutant; −140 mV) [mM] | IC50 (CLC-0 E166Y mutant; −160 mV) [mM] | IC50 (CLC-0 E166Q mutant; read-out: Apparent affinity (K1/2), −40 mV) [mM] | IC50 (CLC-0 E166Q mutant; [1]) [mM] | IC50 (CLC-0 E166Q mutant; [2]) [mM] | IC50 (CLC-0 E166Q mutant; [3]) [mM] | IC50 (CLC-0 E166Q mutant; [4]) [mM] | IC50 (CLC-0 E166Q mutant; [5]) [mM] | IC50 (CLC-0 E166Q mutant; [6]) [mM] | IC50 (CLC-0 E166Q mutant; read-out: K1/2, Fig. 10 D) [mM] | IC50 (CLC-0 E166Y mutant; −40 mV) [mM] | IC50 (CLC-0 E166Y mutant; −60 mV) [mM] | inhibition of current (CLC-0 E166Q mutant; 300 μM CPA, −160 mV) [%]
1 | CCCCCCCC(=O)O [octanoate] | 16.7 ± 0.65 | 11.2 ± 0.54 | 7.43 ± 0.41 | 4.99 ± 0.31 | 3.36 ± 0.18 | 17.8 ± 1.5 | 11.4 ± 0.69 | 6.94 ± 0.36 | 4.21 ± 0.24 | 2.53 ± 0.16 | 1.45 ± 0.1 | 0.88 ± 0.09 | ~1 | – | – | –
2 | O=C(O)COc1ccc(Cl)cc1 [CPA, p-chlorophenoxy acetate] | 1.37 ± 0.05 | 0.7 ± 0.01 | 0.38 ± 0.01 | 0.22 ± 0.01 | 0.13 ± 0.01 | – | 19.7 ± 0.9 | 14 ± 0.7 | 9.71 ± 0.48 | 6.84 ± 0.31 | 4.71 ± 0.15 | 3.34 ± 0.08 | – | 6.18 ± 0.67 | 2.79 ± 0.15 | < 10

Source: article PMC2606940 (The Journal of General Physiology, 2009)
